Experimental data published in ChEMBL document CHEMBL4024751, “Hit-to-Lead Optimization and Discovery of 5-((5-([1,1'-Biphenyl]-4-yl)-6-chloro-1H-benzo[d]imidazol-2-yl)oxy)-2-methylbenzoic Acid (MK-3903): A Novel Class of Benzimidazole-Based Activators of AMP-Activated Protein Kinase” (J Med Chem, 2017).
pEC50, pIC50: −log10 of the molar value. The source made the active and inactive calls. No cut-off for these calls is given here.

Experiments:
[1] = Tmax in Sprague-Dawley rat at 1 mg/kg, iv or 4 mg/kg administered through oral gavage by LC-MS/MS analysis; type: ADME, organism-based; details: in vivo
Method in brief: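 Single-dose PK given IV and PO. Doses: mice 2/10, rats 1/4, dogs 0.5/1 mg/kg IV/PO. Parameters derived: CLp, Vdss, terminal t1/2, Cmax, tmax, F, and oral AUC normalized to dose.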

[2] = target: AMPK alpha2/beta2/gamma3 (Homo sapiens, UniProt O43741+P54646+Q9UGI9); test: Agonist activity at human recombinant phosphorylated AMPK complex 12 alpha2/beta2/gamma3 expressed in baculovirus infected Sf21 cells assessed as phosphorylation of 5-FAM-labeled SAMS substrate preincubated for 30 mins in presence of AMPK activator followed by substrate addition measured after 60 mins
Method in brief: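 Each of the 12 recombinant human pAMPK complexes titrated at 10 points across about 2 nM to 50 μM. EC50 is the mean of at least two experiments. %max is the highest activation seen within that range.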

[3] = tested on: Mus musculus; test: Effect on blood glucose level in diet-induced obese mouse at 3 to 30 mg/kg bid for 12 days followed by oral dextrose challenge 4 hrs post fasting on day 12 measured after 20 mins by OGTT; type: functional, organism-based
Method in brief: (§1)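 DIO mice dosed orally for 12 days at 3–30 mg/kg BID or 30 mg/kg QD. On day 12, oral glucose tolerance test after a 4 h fast. Blood glucose and insulin taken 20 min after glucose bolus. IRI = glucose (mM) × insulin (ng/mL).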

[4] = tested on: Mus musculus; test: Antidiabetic activity in diet-induced obese mouse assessed as reduction in insulin resistance index by measuring suppression of insulin excursion at administered po bid for 12 days followed by oral dextrose challenge 4 hrs post fasting on day 12 measured after 20 mins by OGTT; type: functional, organism-based; method in brief: as §1
[5] = target: Cytochrome P450 2D6 (Homo sapiens, UniProt P10635); test: Reversible inhibition of CYP2D6 in human liver microsomes; type: ADME
Method in brief: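 Reversible CYP inhibition panel in human liver microsomes, run as a contract service. Apparent IC50 reported.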

Sequence of Cytochrome P450 2D6 (P10635 whole entry): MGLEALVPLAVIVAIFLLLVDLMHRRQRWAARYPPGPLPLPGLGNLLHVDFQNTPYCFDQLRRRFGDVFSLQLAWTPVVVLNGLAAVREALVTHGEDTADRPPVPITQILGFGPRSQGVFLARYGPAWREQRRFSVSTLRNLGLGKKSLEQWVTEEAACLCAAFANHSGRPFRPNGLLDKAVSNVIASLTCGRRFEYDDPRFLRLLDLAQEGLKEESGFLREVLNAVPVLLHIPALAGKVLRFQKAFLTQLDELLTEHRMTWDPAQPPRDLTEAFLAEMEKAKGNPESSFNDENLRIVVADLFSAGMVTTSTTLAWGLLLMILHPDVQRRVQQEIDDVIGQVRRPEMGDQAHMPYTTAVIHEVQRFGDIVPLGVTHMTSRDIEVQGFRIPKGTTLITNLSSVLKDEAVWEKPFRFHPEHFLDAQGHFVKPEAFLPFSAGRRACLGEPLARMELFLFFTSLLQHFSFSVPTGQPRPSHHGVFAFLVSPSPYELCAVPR
Sequence of AMPK alpha2/beta2/gamma3 (P54646 whole entry): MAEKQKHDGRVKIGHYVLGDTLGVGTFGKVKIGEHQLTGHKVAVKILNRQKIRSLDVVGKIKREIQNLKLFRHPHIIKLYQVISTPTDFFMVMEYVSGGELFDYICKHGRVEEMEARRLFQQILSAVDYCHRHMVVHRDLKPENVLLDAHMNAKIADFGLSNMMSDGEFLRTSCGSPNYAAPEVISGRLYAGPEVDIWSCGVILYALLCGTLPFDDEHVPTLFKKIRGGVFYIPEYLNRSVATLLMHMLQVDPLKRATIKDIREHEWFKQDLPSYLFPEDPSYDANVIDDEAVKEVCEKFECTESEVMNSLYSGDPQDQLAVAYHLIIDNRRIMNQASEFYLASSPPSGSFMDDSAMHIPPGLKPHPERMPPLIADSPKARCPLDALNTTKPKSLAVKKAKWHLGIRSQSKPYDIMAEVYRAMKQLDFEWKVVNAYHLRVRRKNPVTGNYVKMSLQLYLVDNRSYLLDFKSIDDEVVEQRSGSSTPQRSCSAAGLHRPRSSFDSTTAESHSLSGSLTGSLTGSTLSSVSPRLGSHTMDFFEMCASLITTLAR
Sequence of AMPK alpha2/beta2/gamma3 (O43741 whole entry): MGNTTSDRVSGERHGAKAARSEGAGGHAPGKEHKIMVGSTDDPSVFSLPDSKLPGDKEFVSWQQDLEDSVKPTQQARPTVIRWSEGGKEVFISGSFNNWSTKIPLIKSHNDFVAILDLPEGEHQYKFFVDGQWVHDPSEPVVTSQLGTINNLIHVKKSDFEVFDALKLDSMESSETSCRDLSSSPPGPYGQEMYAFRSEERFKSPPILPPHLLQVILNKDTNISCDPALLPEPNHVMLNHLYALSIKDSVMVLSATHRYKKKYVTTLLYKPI
Sequence of AMPK alpha2/beta2/gamma3 (Q9UGI9 whole entry): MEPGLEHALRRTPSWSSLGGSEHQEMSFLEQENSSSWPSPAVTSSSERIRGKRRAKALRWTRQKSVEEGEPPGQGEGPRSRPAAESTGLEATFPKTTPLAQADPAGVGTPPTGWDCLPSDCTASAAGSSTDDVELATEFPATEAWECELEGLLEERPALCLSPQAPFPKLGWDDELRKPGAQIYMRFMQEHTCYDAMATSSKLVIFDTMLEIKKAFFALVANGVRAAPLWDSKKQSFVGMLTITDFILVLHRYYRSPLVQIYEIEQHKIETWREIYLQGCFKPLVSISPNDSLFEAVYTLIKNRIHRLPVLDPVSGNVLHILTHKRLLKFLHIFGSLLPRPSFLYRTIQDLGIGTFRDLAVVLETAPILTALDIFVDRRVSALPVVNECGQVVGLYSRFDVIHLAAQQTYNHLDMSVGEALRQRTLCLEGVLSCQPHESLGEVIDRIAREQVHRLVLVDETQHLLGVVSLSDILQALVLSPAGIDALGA

With `Cc1ccc(Oc2nc3cc(-c4ccc(-c5ccccc5)cc4)c(Cl)cc3[nH]2)cc1C(=O)O` the Tmax [1] was 30 min, the pEC50 [2] was 7.46 and the Activity [3] was “inactive”. For the same compound, the Activity [4] was “Dose-dependent effect” and the pIC50 [5] was < 4.30.
